37 sequences from the array DNA melting data of Ke et al. (doi:10.1101/2024.01.08.574731) can be followed below.

Data set [1] in a line: folding enthalpy; higher = less favourable; fluorescence melt of hairpins on a sequencing array, two-state fit. The following applies: sodium 0.088 M. Put shortly: (§1)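 Folding enthalpy and melting temperature were estimated with bootstrapped two-state fits and combined across four replicates by inverse-variance weighting, with fitted temperatures raised by 9.35 °C to match UV melts. The data were Cy3 fluorescence of library hairpins, with annealed Cy3 and quencher oligos, on a sequenced MiSeq flow cell in 50 mM Na-HEPES pH 8.0, 25 mM NaCl, imaged in 2.5 °C steps up to 60 °C and normalised to pre-quench Cy3 and control constructs.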

Data set [2] can be described thus: melting temperature; fluorescence melt of hairpins on a sequencing array, two-state fit, raised by 9.35 °C to match UV melts. The following applies: sodium 0.088 M. Put shortly:
as §1

On to GATACTGAAAAGTATC ((((((....)))))), for which the folding enthalpy in data set [1] is -40.9 kcal/mol. Further, the Tm in data set [2] worked out at 48.5 °C.
As for GATAGACGAAAGTCAATC (((.(((....))).))), the folding enthalpy in data set [1] is -22.5 kcal/mol. In addition, in data set [2], the Tm stood at 41.2 °C.
Regarding GATAGACGAAAGTCATC (((.(((....)))))), in data set [1], the folding enthalpy is -15.4 kcal/mol. The Tm in data set [2] stood at 38.4 °C.
On the same counts, the results for GATAGAGGAAACTCTATC (((((((....))))))) are -42 kcal/mol and 50.2 °C.
On the same counts, the results for GATAGCACGAAAGTGATC (((..(((....)))))) are -9.8 kcal/mol and 28.4 °C.
On the same counts, the results for GATAGCCGAAAGGCGATC (((.(((....))).))) are -17.9 kcal/mol and 58.8 °C.
For GATAGCGAAAGCTAGATC ((((((....)))..))), the folding enthalpy in data set [1] is -15.4 kcal/mol. Besides, in data set [2], the Tm amounted to 45.2 °C.
Regarding GATAGCGAAAGCTCATC ((((((....))).))), the folding enthalpy in data set [1] is -13.3 kcal/mol. Also, the Tm in data set [2] came out at 36.5 °C.
On the same counts, the results for GATAGCGAAAGCTGAATC ((((((....)))..))) are -10.9 kcal/mol and 27 °C.
On the same counts, the results for GATAGCGAAAGCTGTATC ((((((....)))..))) are -12.8 kcal/mol and 31.9 °C.
On the same counts, the results for GATAGCGAAAGCTTAATC ((((((....)))..))) are -10.8 kcal/mol and 25.3 °C.
On to GATAGGCCGAAAGGCATC (((..(((....)))))), for which the folding enthalpy in data set [1] is -9.82 kcal/mol. In addition, the Tm in data set [2] stood at 30.3 °C.
On the same counts, the results for GATAGTGGAAACACTATC (((((((....))))))) are -47.2 kcal/mol and 54.5 °C.
On the same counts, the results for GATAGTGGAAACATTATC ((((.((....)).)))) are -18.4 kcal/mol and 31 °C.
On the same counts, the results for GATATAGGAAACTATATC (((((((....))))))) are -33.4 kcal/mol and 45.5 °C.
Consider GATATAGGAAACTATGTC ((.((((....)))).)), for which the folding enthalpy in data set [1] is -21.8 kcal/mol. In data set [2], the Tm is 33.5 °C.
In the case of GATATCACGAAAGTGATC (((..(((....)))))), in data set [1], the folding enthalpy was -9.68 kcal/mol. Moreover, the Tm in data set [2] amounted to 39.4 °C.
Regarding GATATCCGAAAGGAAATC (((.(((....))).))), the folding enthalpy in data set [1] was -27.2 kcal/mol. For the same sequence, in data set [2], the Tm was determined as 37.1 °C.
On the same counts, the results for GATATCCGAAAGGACATC (((.(((....))).))) are -22 kcal/mol and 38.9 °C.
As to GATATCGAAAGATATC ((((((....)))))), the folding enthalpy in data set [1] was -41 kcal/mol. For the same sequence, the Tm in data set [2] was found to be 53.6 °C.
On the same counts, the results for GATATCGGAAACGGTATC ((((.((....)).)))) are -29.8 kcal/mol and 44 °C.
On the same counts, the results for GATATGAAAATATC (((((....))))) are -15.7 kcal/mol and 35.7 °C.
As to GATATTGGAAACAGTATC ((((.((....)).)))), in data set [1], the folding enthalpy is -12.2 kcal/mol. In addition, the Tm in data set [2] worked out at 34.3 °C.
On the same counts, the results for GATCAAAAAGTTGATC ((((((....)))))) are -14.1 kcal/mol and 33 °C.
GATCAAAAATTGATC ((((((...)))))): the folding enthalpy in data set [1] is -29.7 kcal/mol. Besides, the Tm in data set [2] was found to be 37 °C.
On the same counts, the results for GATCAAAACATTGATC ((((((....)))))) are -31.7 kcal/mol and 42.3 °C.
On the same counts, the results for GATCAAAAGTTGATC ((((((...)))))) are -26.1 kcal/mol and 39.5 °C.
On the same counts, the results for GATCAAAAGTTTGATC ((((((....)))))) are -27.7 kcal/mol and 42.4 °C.
In the case of GATCAAACATTGATC ((((((...)))))), in data set [1], the folding enthalpy is -31.4 kcal/mol. Also, the Tm in data set [2] is 41.2 °C.
As for GATCAAAGATTGATC ((((((...)))))), the folding enthalpy in data set [1] is -27.5 kcal/mol. In data set [2], the Tm was determined as 36.1 °C.
Turning to GATCAAAGATTTGATC ((((((....)))))), the folding enthalpy in data set [1] is -31.8 kcal/mol. In data set [2], the Tm turned out to be 43.6 °C.
On the same counts, the results for GATCAAAGCGTTGATC ((((((....)))))) are -31.6 kcal/mol and 43.7 °C.
As to GATCAAAGTATTGATC ((((((....)))))), in data set [1], the folding enthalpy is -29.8 kcal/mol. Besides, the Tm in data set [2] amounted to 42.6 °C.
On the same counts, the results for GATCAAAGTGTTGATC ((((((....)))))) are -29.6 kcal/mol and 42.4 °C.
GATCAACAGATTGATC ((((((....)))))): in data set [1], the folding enthalpy is -30.1 kcal/mol. Besides, in data set [2], the Tm came out at 40.4 °C.
In the case of GATCAACATTTGATC ((((((...)))))), in data set [1], the folding enthalpy is -31.1 kcal/mol. In addition, the Tm in data set [2] stood at 38.2 °C.
For GATCAACCACTTGATC ((((((....)))))), the folding enthalpy in data set [1] is -32.6 kcal/mol. For the same sequence, in data set [2], the Tm is 42.3 °C.
